Test results taken from ChEMBL document CHEMBL4251654, “Structure-based design of human immuno- and constitutive proteasomes inhibitors” (Eur J Med Chem, 2018).
Activity calls are given as the source filed them. No cut-off for these calls is given here.

Key:
[1] = target: T1, Proteasome Macropain subunit MB1 (Homo sapiens, UniProt P28074); assay: Inhibition of human 20S constitutive proteasome beta-5 using Suc-LLVY-AMC as substrate incubated for 15 mins measured for 45 mins by fluorescence assay
T1 sequence (P28074 whole entry): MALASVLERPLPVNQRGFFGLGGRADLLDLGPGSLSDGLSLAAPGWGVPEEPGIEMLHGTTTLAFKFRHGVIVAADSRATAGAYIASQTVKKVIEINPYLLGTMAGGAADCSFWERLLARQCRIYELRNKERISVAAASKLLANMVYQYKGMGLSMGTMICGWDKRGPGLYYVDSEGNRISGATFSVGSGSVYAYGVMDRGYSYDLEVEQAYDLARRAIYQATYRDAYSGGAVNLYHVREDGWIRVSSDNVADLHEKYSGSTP
In short: (§1)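 Human 20S cCP or iCP (0.3 nM) was exposed to compound (0.001-50 μM) for 15 min in pH 8 buffer of 20 mM Tris-HCl, 10% glycerol, 0.01% SDS, 2% DMSO. Suc-LLVY-AMC at 20 μM followed. Fluorescence (ex 360/em 460 nm) was read 45 min at 37 °C versus untreated enzyme.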

[2] = target: T2, Proteasome subunit beta type-8 (Homo sapiens, UniProt P28062); assay: Inhibition of human 20S immunoproteasome beta-5 using Suc-LLVY-AMC as substrate incubated for 15 mins measured for 45 mins by fluorescence assay; in short: as §1
T2 sequence (P28062 whole entry): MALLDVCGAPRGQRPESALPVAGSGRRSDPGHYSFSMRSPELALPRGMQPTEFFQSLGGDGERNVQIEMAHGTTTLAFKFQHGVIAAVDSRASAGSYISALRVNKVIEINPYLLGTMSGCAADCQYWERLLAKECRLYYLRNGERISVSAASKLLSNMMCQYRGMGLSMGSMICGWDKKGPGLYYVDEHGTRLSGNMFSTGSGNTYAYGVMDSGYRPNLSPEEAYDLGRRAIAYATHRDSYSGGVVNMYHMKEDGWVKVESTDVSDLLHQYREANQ

[3] = target: T3, Proteasome Macropain subunit MB1 (Homo sapiens) (UniProt P28074); assay: Inhibition of human 20S constitutive proteasome beta-5 at 50 uM using Suc-LLVY-AMC as substrate incubated for 15 mins measured for 45 mins by fluorescence assay relative to control; in short: as §1
T3 sequence (whole entry): T1 sequence (P28074 whole entry)

[4] = target: T4, Proteasome subunit beta type-8 (Homo sapiens) (UniProt P28062); assay: Inhibition of human 20S immunoproteasome beta-5 at 50 uM using Suc-LLVY-AMC as substrate incubated for 15 mins measured for 45 mins by fluorescence assay relative to control; in short: as §1
T4 sequence (whole entry): T2 sequence (P28062 whole entry)

[5] = target: T5, Proteasome subunit beta type-9 (Homo sapiens, UniProt P28065); assay: Inhibition of human 20S immunoproteasome beta-1 using Ac-PAL-AMC as substrate incubated for 15 mins measured for 45 mins by fluorescence assay
T5 sequence (P28065 whole entry): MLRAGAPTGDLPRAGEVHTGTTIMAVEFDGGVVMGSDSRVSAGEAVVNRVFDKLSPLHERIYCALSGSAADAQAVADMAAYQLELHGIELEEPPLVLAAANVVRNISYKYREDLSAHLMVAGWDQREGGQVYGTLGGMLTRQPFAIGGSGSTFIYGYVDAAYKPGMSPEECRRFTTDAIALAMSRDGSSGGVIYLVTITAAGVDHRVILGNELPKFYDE
In short: (§2)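 Human 20S immunoproteasome (0.3 nM) was given 15 min with compound (0.001-50 μM) in pH 8 buffer of 20 mM Tris-HCl, 10% glycerol, 0.01% SDS, 2% DMSO. Ac-PAL-AMC at 50 μM was the substrate. Fluorescence (ex 360/em 460 nm) was followed 45 min at 37 °C relative to control.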

[6] = target: T6, Proteasome component C5 (Homo sapiens) (UniProt P20618); assay: Inhibition of human 20S constitutive proteasome beta-1 at 50 uM using Z-LLE-betaNA as substrate incubated for 15 mins measured for 45 mins by fluorescence assay relative to control
T6 sequence (whole entry): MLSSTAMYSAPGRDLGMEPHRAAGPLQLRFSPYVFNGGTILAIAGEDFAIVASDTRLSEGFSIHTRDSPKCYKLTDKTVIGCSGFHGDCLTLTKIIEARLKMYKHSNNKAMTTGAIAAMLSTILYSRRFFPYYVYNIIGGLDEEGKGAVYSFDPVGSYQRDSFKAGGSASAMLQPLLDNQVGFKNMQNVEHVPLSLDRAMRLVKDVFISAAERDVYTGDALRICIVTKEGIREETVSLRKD
In short: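 Human 20S constitutive proteasome, 0.3 nM, was preincubated 15 min with compound (0.001-50 μM) in pH 8 Tris-HCl 20 mM, 10% glycerol, 0.01% SDS, 2% DMSO. Z-LLE-βNA at 50 μM was added. βNA fluorescence (ex 340/em 404 nm) was monitored 45 min at 37 °C against an untreated control.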

[7] = target: T7, Proteasome subunit beta type-9 (Homo sapiens) (UniProt P28065); assay: Inhibition of human 20S immunoproteasome beta-1 at 50 uM using Ac-PAL-AMC as substrate incubated for 15 mins measured for 45 mins by fluorescence assay relative to control; in short: as §2
T7 sequence (whole entry): T5 sequence (P28065 whole entry)

[8] = target: T8, Proteasome subunit beta type-10 (Homo sapiens, UniProt P40306); assay: Inhibition of human 20S immunoproteasome beta-2 using BocLRR-AMC as substrate incubated for 15 mins measured for 45 mins by fluorescence assay
T8 sequence (P40306 whole entry): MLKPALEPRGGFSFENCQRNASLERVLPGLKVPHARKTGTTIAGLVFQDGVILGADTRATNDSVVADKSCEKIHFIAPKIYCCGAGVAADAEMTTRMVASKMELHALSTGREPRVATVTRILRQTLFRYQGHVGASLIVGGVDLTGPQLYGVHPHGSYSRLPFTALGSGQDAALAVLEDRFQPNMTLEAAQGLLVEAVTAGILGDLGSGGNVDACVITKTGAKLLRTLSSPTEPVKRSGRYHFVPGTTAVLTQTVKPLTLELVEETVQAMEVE

[9] = target: Proteasome Macropain subunit (Homo sapiens) (UniProt P49721); assay: Inhibition of human 20S constitutive proteasome beta-2 at 50 uM using BocLRR-AMC as substrate incubated for 15 mins measured for 45 mins by fluorescence assay relative to control
In short: (§3)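 Purified human 20S proteasome (cCP or iCP), 0.3 nM, preincubated 15 min with compound (0.001-50 μM) in pH 8 buffer of 20 mM Tris-HCl, 10% glycerol, 0.005% Triton X-100, 2% DMSO. Then Boc-LRR-AMC at 50 μM was added. AMC fluorescence (ex 360/em 460 nm) was followed 45 min at 37 °C. Activity is relative to an untreated control.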

[10] = target: T9, Proteasome subunit beta type-10 (Homo sapiens) (UniProt P40306); assay: Inhibition of human 20S immunoproteasome beta-2 at 50 uM using BocLRR-AMC as substrate incubated for 15 mins measured for 45 mins by fluorescence assay relative to control
T9 sequence (whole entry): T8 sequence (P40306 whole entry)

Huh-7 = assay: Cytotoxicity against human HuH7 cells assessed as reduction in cell viability after 48 hrs by Hoechst 33342 staining based HCS assay; type: functional; details: huh-7
In short: (§4)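 Cells were grown at 37 °C, 5% CO2 in medium with 10% FBS, 1% penicillin-streptomycin, 2 mM glutamine: DMEM for HuH7, MDA-MB-231 and fibroblasts, EMEM for Caco2, McCoy's for HCT116, RPMI for PC3 and NCI-H727. 4000 cells/well were seeded and dosed 24 h later at 0.1-25 μM final, from DMSO stocks. After 48 h they were fixed in ethanol/acetic acid and Hoechst-stained nuclei were counted by imaging. Survival is relative to DMSO. EC50 came from dose-response curves.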

Caco-2 = assay: Cytotoxicity against human Caco2 cells assessed as reduction in cell viability after 48 hrs by Hoechst 33342 staining based HCS assay; type: functional; in short: as §4
MDA-MB-231 = assay: Cytotoxicity against human MDA-MB-231 cells assessed as reduction in cell viability after 48 hrs by Hoechst 33342 staining based HCS assay; type: functional; details: Homo sapiens, MDA-MB-231, 48 h; read-out: EC50; in short: as §4
HCT-116 = assay: Cytotoxicity against human HCT116 cells assessed as reduction in cell viability after 48 hrs by Hoechst 33342 staining based HCS assay; type: functional; details: Homo sapiens, HCT-116, 48 h; read-out: EC50; in short: as §4
PC-3 = assay: Cytotoxicity against human PC3 cells assessed as reduction in cell viability after 48 hrs by Hoechst 33342 staining based HCS assay; type: functional; details: Homo sapiens, PC-3, 48 h; read-out: EC50; in short: as §4
NCI-H727 = assay: Cytotoxicity against human NCI-H727 cells assessed as reduction in cell viability after 48 hrs by Hoechst 33342 staining based HCS assay; type: functional; in short: as §4
MCF7 = assay: Cytotoxicity against human MCF7 cells assessed as reduction in cell viability after 48 hrs by Hoechst 33342 staining based HCS assay; type: functional; details: Homo sapiens, MCF7, 48 h; read-out: EC50
Fibroblast = assay: Cytotoxicity against human fibroblasts assessed as reduction in cell viability at 25 uM after 48 hrs by Hoechst 33342 staining based HCS assay
[11] = target: T9, Proteasome subunit beta type-10 (Homo sapiens); assay: Activation of human 20S immunoproteasome beta-2 at 50 uM using BocLRR-AMC as substrate incubated for 15 mins measured for 45 mins by fluorescence assay relative to control; in short: as §3
[12] = Homo sapiens, Caco-2, 48 h, read-out: EC50

Proteasome Macropain subunit (Homo sapiens), sequence (P49721 whole entry): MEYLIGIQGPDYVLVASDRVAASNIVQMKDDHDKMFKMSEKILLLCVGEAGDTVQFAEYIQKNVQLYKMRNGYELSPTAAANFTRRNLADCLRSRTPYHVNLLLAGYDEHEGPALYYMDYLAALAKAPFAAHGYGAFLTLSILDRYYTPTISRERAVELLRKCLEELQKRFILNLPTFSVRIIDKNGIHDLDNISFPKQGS

SMILES	IC50 [1] [µM]	IC50 [2] [µM]	inhibition [3] [%]	inhibition [4] [%]	IC50 [5] [µM]	inhibition [6] [%]	inhibition [7] [%]	IC50 [8] [µM]	inhibition [9]	inhibition [10] [%]	EC50 (Huh-7)	EC50 (Caco-2; [12]) [µM]	EC50 (MDA-MB-231) [µM]	EC50 (HCT-116) [µM]	EC50 (PC-3) [µM]	EC50 (NCI-H727; nci-h727)	EC50 (MCF7) [µM]	Activity (Fibroblast)	fold change (FC) [11]	other results
C[C@H](O)[C@@H](NC(=O)[C@H](Cc1ccc(OCc2ccccc2)cc1)NC(=O)OC(C)(C)C)C(=O)N[C@@H](C[C@]1(O)C(=O)Nc2ccccc21)C(=O)NCc1ccccc1	0.125	0.2	> 85	> 85	8.8	> 85	> 85	5.8	> 85%	> 85	Not Active	32	9	9	10	Not Active	9	Non-Toxic		
CC(C)(C)OC(=O)NCCCC[C@H](NC(=O)[C@H](Cc1ccc(OCc2ccccc2)cc1)NC(=O)OC(C)(C)C)C(=O)N[C@@H](C[C@]1(O)C(=O)Nc2ccccc21)C(=O)NCc1ccccc1	22	25.1	> 85	> 85	59	15	> 85		inactive										1.3	
CC(C)c1ccc(CNC(=O)[C@H](C[C@]2(O)C(=O)Nc3ccccc32)NC(=O)[C@H](C)NC(=O)[C@H](Cc2ccc(OCc3ccccc3)cc2)NC(=O)OC(C)(C)C)cc1	10	17.1	> 85	> 85		37	> 85		inactive										1.3	
C[C@@H](O)[C@@H](NC(=O)c1ccc(OCc2ccccc2)cc1)C(=O)N[C@@H](C[C@]1(O)C(=O)Nc2ccccc21)C(=O)NCc1ccccc1	0.0071	0.0102	> 85	> 85	23.8	> 85	> 85	6.6	> 85%	> 85	Not Active	5	0.7	0.2	0.4		0.7	Non-Toxic		EC50 (NCI-H727; Homo sapiens, NCI-H727, 48 h, read-out: EC50): 2 µM
C[C@H](NC(=O)c1ccc(OCc2ccccc2)cc1)C(=O)N[C@@H](C[C@]1(O)C(=O)Nc2ccccc21)C(=O)NCc1ccccc1	0.113	0.17	> 85	> 85	52	> 85	> 85	28.3	> 85%	> 85	Not Active		23	10	24	Not Active	21	Non-Toxic		EC50 (Caco-2; caco-2): Not Active
